# TRPC6 act = mouse TRPC6 channel activation; B-score at 10 µM; actives 0.13% (n = 310,000); AID 2550; Q61143; HEK293-TRPC6 membrane potential dye fluorescence; stronger effect = higher value;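 active = B-score of the integrated fluorescence ratio above library mean plus 3 SD, and starting fluorescence ratio within library mean plus 5 SD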;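 also: higher score means more depolarization so channel activation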
# TRPC4 PAM = TRPC4 (mouse) allosteric potentiation | Q9QUQ5 | actives 0.42% (n = 310,000) | B-score at 10 µM | HEK293 TRPC4beta/mu-opioid, DAMGO EC20, Fluo-4 Ca2+ flux; stronger effect = higher value;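 active = B-score of calcium response area above 5 SD of library B-scores, with initial fluorescence ratio within 5 SD of library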
# Target sequence (Q9QUQ5 whole entry, looked up): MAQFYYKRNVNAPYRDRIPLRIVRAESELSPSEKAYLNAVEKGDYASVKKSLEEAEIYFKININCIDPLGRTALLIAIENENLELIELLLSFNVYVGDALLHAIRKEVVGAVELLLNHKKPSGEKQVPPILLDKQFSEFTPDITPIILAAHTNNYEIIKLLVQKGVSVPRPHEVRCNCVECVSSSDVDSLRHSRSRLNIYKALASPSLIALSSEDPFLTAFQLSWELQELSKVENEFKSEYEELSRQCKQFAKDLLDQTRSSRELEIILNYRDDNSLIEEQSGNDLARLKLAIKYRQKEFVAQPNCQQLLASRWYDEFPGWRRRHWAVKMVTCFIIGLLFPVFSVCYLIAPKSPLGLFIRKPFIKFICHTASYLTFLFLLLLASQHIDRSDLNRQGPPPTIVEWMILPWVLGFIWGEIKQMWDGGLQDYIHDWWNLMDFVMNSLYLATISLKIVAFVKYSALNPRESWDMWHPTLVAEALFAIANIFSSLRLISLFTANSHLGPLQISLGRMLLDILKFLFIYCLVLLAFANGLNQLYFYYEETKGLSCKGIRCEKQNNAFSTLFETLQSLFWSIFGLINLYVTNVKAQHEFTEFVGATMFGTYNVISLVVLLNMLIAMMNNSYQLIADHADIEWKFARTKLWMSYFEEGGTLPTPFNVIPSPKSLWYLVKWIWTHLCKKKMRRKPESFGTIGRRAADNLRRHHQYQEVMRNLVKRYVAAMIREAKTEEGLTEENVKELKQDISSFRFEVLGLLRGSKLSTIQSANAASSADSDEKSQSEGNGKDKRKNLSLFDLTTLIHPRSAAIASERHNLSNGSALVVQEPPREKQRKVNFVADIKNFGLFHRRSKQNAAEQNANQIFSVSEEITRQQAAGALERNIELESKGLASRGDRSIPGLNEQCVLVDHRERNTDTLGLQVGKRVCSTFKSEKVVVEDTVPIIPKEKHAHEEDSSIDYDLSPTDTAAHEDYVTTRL
# TRPC4 inh = TRPC4 (mouse) channel inhibition. HEK293 TRPC4beta/mu-opioid, DAMGO-evoked Fluo4 calcium flux; stronger effect = lower value. B-score at 10 µM. actives 0.39% (n = 300,000). AID 2247;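 active = B-score over 3 SD under the library average, no early fluorescence shift, positive overall ratio signal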
#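 Assay system: HEK293 cells with stable TRPC4beta plus mu-opioid receptor expression. Dosing: single dose. Measured by: Fluo4 Ca2+ flux fluorescence. Also added: DAMGO in two steps, submaximal then maximal. Read-out: B score from integrated Fluo4 fluorescence ratio.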
# TRPC4 agonist = TRPC4 (mouse) channel activation. Q9QUQ5. B-score at 10 µM. AID 2237. HEK293 TRPC4beta/mu-opioid, Fluo4 calcium fluorescence; stronger effect = higher value. actives 0.49% (n = 310,000);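 active = B-score above 5 SD of library B-scores, and initial fluorescence ratio not above library mean plus 5 SD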;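 also: positive B-score marks a calcium rise read as TRPC4 activation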
#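 Incubation: 45 min room-temperature Fluo4 loading, 110 s read / System: HEK293 cells stably co-expressing mouse TRPC4beta and mu-opioid receptor / Signal: Fluo4 fluorescence, kinetic / Control set: buffer (low) and maximal DAMGO (high) / Measure: integrated baseline-normalised fluorescence ratio, converted to per-well B score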
# Kir21 block = inhibitors of mouse Kir2.1 inward-rectifier potassium channel; HEK293-Kir2.1, FluxOR thallium flux fluorescence; stronger effect = lower value; B-score at 10 µM; actives 0.85% (n = 310,000); AID 1672;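 active = fluorescence ratio B-score at or below minus 3 SD of library scores, with starting-brightness B-score within 2 SD, cut at about -4.2 in these data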;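 also: channel flux triggered by added potassium and thallium sulfate stimulus; B-score of peak minus minimum fluorescence over baseline after thallium stimulus; more negative B-score means stronger Kir2.1 block with less thallium influx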
# TRPC6 inhibitor = blocks the mouse TRPC6 cation channel | Q61143 | HEK293-TRPC6, membrane potential dye, ACh-evoked depolarization; stronger effect = lower value | B-score at 10 µM | actives 1.1% (n = 310,000);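 active = B-score under library mean minus 3 SD, initial fluorescence not abnormally high, positive integrated signal ratio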;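 also: B-score derived from integrated fluorescence ratio over the kinetic read; more negative B-score means stronger inhibition of depolarization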
# Hits are given with their value; 0 = inactive. An excerpt weighted towards active compounds, which were near 2.9% of everything screened.
SMILES,TRPC6 act,TRPC4 PAM,TRPC4 inh,TRPC4 agonist,Kir21 block,TRPC6 inhibitor
O=C(CSc1ccc(Cl)cc1)N1N=CCC1c1ccccc1 (stereo not given),0,0,0,0,-6.1,0
O=S(=O)(c1ccc2ccccc2c1)N1CCN=C1SCc1cccnc1,0,0,0,0,-5,0
CCn1cc(SCC(=O)NCc2ccc3c(c2)OCO3)c2ccccc21,0,0,0,0,-4.7,0
CCCCC1(c2ccc(F)cc2)NC(=O)N(CC(=O)N2CCN(C(=O)c3ccco3)CC2)C1=O (stereo not given),0,0,0,0,0,0
CCOC(=O)C1(Cc2ccccc2)CCCN(C(=O)c2cnn(CC)c2)C1 (stereo not given),0,0,0,0,0,0
CN(C)CCCSc1nc(-c2ccccc2)nc2c1CCC2,0,16,0,0,-9.71,0
COCCOC(=O)/C(=C/c1ccc(OC(=O)c2ccccc2)cc1)C(C)=O,0,0,0,0,-14,0
Cn1nnnc1SCCNCc1ccccc1OCc1ccc(Cl)cc1,0,0,-7,0,-4.3,0
Cc1nc(Cl)c(Cl)n1CCOc1ccccc1,0,0,-8,0,0,0
CCOc1ccc(N=c2cc(-c3ccc(OC)cc3)oc3ccccc23)cc1,0,0,0,0,0,0
COc1ccc(OC)c(CNc2ncc(-c3cccc([N+](=O)[O-])c3)n2C)c1,0,0,0,0,0,0
c1ccc2c(N3CCCCCC3)nc(-c3ccncc3)nc2c1,0,0,0,0,0,0
NS(=O)(=O)c1ccc(Nc2nc(-c3ccc(O)cc3O)cs2)cc1,0,0,-6,0,0,0
CCN(c1nc(N)c(C(=O)N=C(N)N)nc1Cl)C(C)C,0,0,0,100,-5.7,0
Cc1ccc(C)n1-c1ncc(Br)cn1,0,21,0,0,0,0
Cc1noc(NC(=O)c2cccc(Cl)c2Cl)c1C#N,0,0,0,0,0,0
Cc1cc(CN(C)C(=O)c2ccc(OC3CCN(CCc4ccccc4)CC3)cc2)on1,0,0,0,0,0,0
CCOC(=O)C1=NN(c2ccccc2)C2=NC(C)=C(C(=O)OC)C(c3cccs3)N12 (stereo not given),0,0,0,0,0,0
O=C(O)c1ccc(-c2nc(-c3ccccc3)c(-c3cccs3)[nH]2)cc1,0,0,0,0,0,0
O=C(Oc1ccc(Oc2ccccc2)cc1)N1CCC(O)CC1,0,0,0,0,0,0
COc1ccc(OC2CCN(S(=O)(=O)c3ccccc3)CC2)cc1,0,13,0,0,0,0
CCC1CCCCN1CCN1C(=O)C2C(C(=O)Nc3ccc(OC)cc3)C3C=CC2(O3)C1C(=O)NC1CCCCC1 (stereo not given),0,0,-6,0,0,0
COc1ccc(NC(=O)CSc2nnc(-c3cnccn3)n2C)cc1OC,0,0,0,0,0,0
O=C1ON=C(c2ccccc2)/C1=C\c1ccco1,0,0,0,0,0,0
CCOc1cc(CN2CCCCC2)ccc1OC,0,0,0,0,0,0
SMILES,TRPC6 act,TRPC4 PAM,TRPC4 inh,TRPC4 agonist,Kir21 block,TRPC6 inhibitor
COc1ccc(Br)cc1CN(C)CC(=O)NCCc1ccccc1,0,0,0,0,-5.5,0
O=C(CN1C(=O)NC2(CCCC2)C1=O)OCCOc1cccc(Br)c1,0,0,0,0,0,0
O=C(NCC(O)c1ccc2ccccc2c1)c1c(F)cccc1F (stereo not given),0,0,0,0,0,0
CC1CN(Cc2ccccc2)C(C)CC1O (stereo not given),0,0,0,0,0,0
CCCCN(CC)CCCNC(=O)c1csc2c1CCCCC2,0,0,0,111,0,0
Brc1ccccc1OCCOCCOc1cccc2cccnc12,0,0,0,0,-4.5,0
CCN(CC)CCn1c2ccccc2c2n[nH]c(=S)nc21,0,0,0,63,0,0
CCC(CC)c1nnc(NC(=O)c2c(C)nn(Cc3ccccc3Cl)c2C)s1,0,21,0,0,0,0
Oc1ccccc1CN1CCC(C(O)(c2ccccc2)c2ccccc2)CC1,0,0,0,0,-5.2,0
Cc1ccc(OC(=O)CCC(=O)Nc2ccc(S(=O)(=O)Nc3cc(C)on3)cc2)cc1,0,0,0,0,0,0
O=C(Oc1cccc(C(=S)N2CCCCC2)c1)c1ccccc1,0,0,0,0,0,0
COC(=O)CN1C(=O)N/C(=C/c2cc(OC)c(OC)cc2C)C1=O,0,0,0,0,0,0
O=C(C(Sc1ccccc1)c1ccc(Br)cc1)N1CCOCC1 (stereo not given),0,0,0,0,-5.8,0
CN(C)CCOC1c2ccccc2CCc2ccc3ccccc3c21 (stereo not given),0,0,0,0,0,0
O=C(NCc1ccco1)c1ccc2c(c1)S(=O)(=O)c1ccccc1C2=O,0,0,0,0,0,0
COc1ccc(-n2cc(CNCCc3ncc(C)[nH]3)c(-c3ccccc3Cl)n2)cc1,0,0,0,148,-4.8,0
CC(C)(CSc1ccccn1)NS(=O)(=O)c1ccccc1,0,0,0,0,0,0
CCn1c(SCC(=O)OCc2ccccc2)nnc1-c1ccco1,0,0,0,0,-5.9,0
Cc1nc(NCC(c2ccccc2)N(C)C)c2c(C)c(C)sc2n1 (stereo not given),0,0,0,267,0,0
COc1ccccc1C(=O)Nc1nc(C)cc(C)n1,0,0,0,0,0,0
O=C(/C=C/c1c[nH]c2ccccc12)c1cccc2ccccc12,0,0,0,0,0,0
O=S(=O)(c1ccccc1)N(Cc1ccccc1)c1ccccn1,0,0,0,0,-6.7,0
CCCCCCCCC[n+]1cccc2c3ccccc3ccc21,0,0,0,0,-10,-5.7
Cc1c(Cl)cccc1NC(=O)CC1Sc2ccccc2NC1=O (stereo not given),0,0,0,0,0,0
CC(NCCCOc1cccc2ccccc12)c1ccccc1 (stereo not given),0,0,0,69,-10,0
SMILES,TRPC6 act,TRPC4 PAM,TRPC4 inh,TRPC4 agonist,Kir21 block,TRPC6 inhibitor
Cc1[nH]c2ccccc2c1C(=O)CSc1ccc(F)cc1,0,0,0,0,0,0
Cc1ccccc1N1CC(O)(c2ccccc2)[N+]2=C1SCC2 (stereo not given),0,0,0,83,0,0
CC1CCc2nn(CC(=O)NCCCN3CCCC3=O)cc2C1 (stereo not given),0,0,0,0,0,0
Cc1cc(C)cc(OCC(=O)NNC(=S)NC(=O)C2CC2)c1,0,0,0,0,0,0
CCc1ccc(NC(=S)NC2CC3CCCC(C2)N3Cc2ccccc2)cc1 (stereo not given),0,0,0,51,0,0
Cc1ccc(NC(=O)CNCC(c2ccccc2)N(C)C)cc1F (stereo not given),0,0,0,147,0,0

# Source: PubChem BioAssay
